Assay results reported in publication PMC6045484 (ACS Omega, 2018).
Converted amounts (≈) assume the structure as drawn.

Key:
[1] = test system: L. donovani promastigotes; assay: in vitro antileishmanial activity, alamarBlue assay; format: cell-based, Leishmania donovani; conditions: Leishmania donovani, 48 h
C. albicans ATCC90028 = assay: in vitro antifungal activity; format: cell-based, Candida albicans; conditions: Candida albicans; for IC50: ATCC90028, read-out: C. albicans IC50; for MFC: ATCC90028, read-out: C. albicans MFC; for MIC: ATCC90028, read-out: C. albicans MIC
In short: (§1)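 Modified NCCLS broth method in Sabouraud dextrose. Inoculum set by OD630 to 1.5 × 10^3 CFU/mL. Test compound serially diluted in 20% DMSO/saline, duplicate wells, up to 20 μg/mL. Incubated 70–74 h at 35 °C; 530 nm read before and after. IC50 is 50% growth inhibition; MIC is no detectable growth. MFC from clear wells subcultured on agar. Amphotericin B control.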

C. neoformans ATCC90113 = assay: in vitro antifungal activity; format: cell-based, Cryptococcus neoformans; conditions: Cryptococcus neoformans; for IC50: ATCC90113, read-out: C. neoformans IC50; for MFC: ATCC90113, read-out: C. neoformans MFC; for MIC: ATCC90113, read-out: C. neoformans MIC
In short: as §1

A. fumigatus ATCC 90906 = assay: in vitro antifungal activity; format: cell-based, Aspergillus fumigatus; conditions: Aspergillus fumigatus; for IC50: ATCC90906, read-out: A. fumigatus IC50; for MFC: ATCC90906, read-out: A. fumigatus MFC; for MIC: ATCC90906, read-out: A. fumigatus MIC
In short: as §1

P. falciparum (W2) = assay: in vitro antimalarial activity, plasmodial LDH; format: cell-based, Plasmodium falciparum; conditions: Plasmodium falciparum, W2, 72 h, read-out: P. falciparum (W2) IC50, CQ-resistant W2 strain, 72 h
In short: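 P. falciparum-infected erythrocytes (2% parasitemia, 2% hematocrit) in RPMI 1640 with 10% human serum and 60 μg/mL amikacin. Exposed to test compound dilutions for 72 h at 37 °C under 90% N2/5% O2/5% CO2. LDH measured with Malstat reagent (30 min, room temperature), then NBT/PES for 1 h in the dark, stopped with 5% acetic acid, read at 650 nm. IC50 from dose-response curves.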

P. falciparum (D6) = assay: in vitro antimalarial activity, plasmodial LDH; format: cell-based, Plasmodium falciparum; conditions: Plasmodium falciparum, D6, 72 h, read-out: P. falciparum (D6) IC50
[2] = test system: SK-MEL, KB, BT-549, SK-OV-3, VERO and LLC-PK1 cells; assay: cytotoxicity, neutral red uptake assay; format: cell-based, mammalian; conditions: highest test concentration 4760 ng/mL
In short: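 Cells seeded at 25 000/well and allowed 24 h to reach confluence. Test compound was then added and incubated 48 h. Viable cells were counted by a modified neutral red uptake method. The panel was four human cancer lines and two noncancerous mammalian kidney lines. Doxorubicin served as positive control and DMSO as negative control.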

SA (ATCC29213) = assay: in vitro antibacterial activity; format: cell-based; conditions: Staphylococcus aureus; for IC50: ATCC29213, read-out: IC50 (concentration that affords 50% growth inhibition), SA; for MBC: ATCC29213, read-out: MBC (minimum bactericidal concentration), SA; for MIC: ATCC29213, read-out: MIC, SA
In short: (§2)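 Test compound serially diluted in 20% DMSO/saline and plated in duplicate, up to 20 μg/mL. Inoculum in cation-adjusted Mueller–Hinton broth, pH 7.3, set by OD630 to 5 × 10^5 CFU/mL. Incubated 16–20 h at 35 °C; 530 nm read before and after. IC50 is 50% growth inhibition; MIC is no detectable growth. MBC from clear wells subcultured on agar. Ciprofloxacin control.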

MRSA (ATCC33591) = assay: in vitro antibacterial activity; format: cell-based, methicillin-resistant Staphylococcus aureus; conditions: Staphylococcus aureus, ATCC33591|MRSA, read-out: MIC, MRSA
In short: as §2

[3] = test system: M. intracellulare (ATCC23068); assay: in vitro antibacterial activity, modified alamarBlue procedure; format: cell-based, Mycobacterium intracellulare; conditions: Mycobacterium intracellulare; for IC50: ATCC23068, read-out: IC50 (concentration that affords 50% growth inhibition), M. intracellulare; for MBC: ATCC23068, read-out: MBC (minimum bactericidal concentration), M. intracellulare; for MIC: ATCC23068, read-out: MIC, M. intracellulare
In short: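 Modified alamarBlue microplate method. Test compound serially diluted in 20% DMSO/saline, duplicate wells, up to 20 μg/mL. Inoculum 2.0 × 10^6 CFU/mL in Middlebrook 7H9 with OADC, pH 7.3, containing 5% alamarBlue. Incubated 70–74 h at 37 °C, 10% CO2; fluorescence 544ex/590em read before and after. MIC: no blue-to-pink change. MBC by subculturing blue wells on agar. Ciprofloxacin control.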

Structure (SMILES)	IC50 (C. albicans ATCC90028)	MFC (C. albicans ATCC90028)	MIC (C. albicans ATCC90028)	IC50 (C. neoformans ATCC90113)	MFC (C. neoformans ATCC90113)	MIC (C. neoformans ATCC90113)	IC50 (A. fumigatus ATCC 90906)	MFC (A. fumigatus ATCC 90906)	MIC (A. fumigatus ATCC 90906)	IC50 (P. falciparum (W2))	IC50 (P. falciparum (D6))	cytotoxicity CTX [2]	IC50 (SA (ATCC29213))	MBC (SA (ATCC29213))	MIC (SA (ATCC29213))	MIC (MRSA (ATCC33591))	IC50 [3]	MBC [3]	MIC [3]	further results
C[C@@H]1[C@H](O)[C@@H](C)/C=C/C=C/C=C/C=C/C=C/C=C/C=C/[C@H](O[C@@H]2O[C@H](C)[C@@H](O)[C@H](N)[C@@H]2O)C[C@@H]2O[C@](O)(C[C@@H](O)C[C@@H](O)[C@H](O)CC[C@@H](O)C[C@@H](O)CC(=O)O[C@H]1C)C[C@H](O)[C@H]2C(=O)O [amphotericin B (AMP), amphotericin B, reference compound]	0.17 µg/mL (≈ 0.184 µM)	1.25 µg/mL (≈ 1.35 µM)	0.63 µg/mL (≈ 0.682 µM)	0.3 µg/mL (≈ 0.325 µM)	0.63 µg/mL (≈ 0.682 µM)	0.63 µg/mL (≈ 0.682 µM)	0.68 µg/mL (≈ 0.736 µM)	2.5 µg/mL (≈ 2.71 µM)	1.25 µg/mL (≈ 1.35 µM)											IC50 ([1]; read-out: L. donovani IC50, promastigotes, 48 h): 0.1 µg/mL (≈ 0.108 µM); IC90 ([1]; read-out: L. donovani IC90, promastigotes, 48 h): 0.3 µg/mL (≈ 0.325 µM)
C[C@@H]1CC[C@H]2[C@@H](C)C(=O)O[C@@H]3O[C@@]4(C)CC[C@@H]1[C@]32OO4 [ART, artemisinin, reference compound]										0.009 µg/mL (≈ 0.0319 µM)										
CCCCOc1c(OC)cc(NC(C)CCCNC(=O)C(N)CCCCN)c2nc(C(C)(C)C)ccc12 (stereo not shown) [compound 90, 2,6-Diamino-N-(4-(5-butoxy-2-tert-butyl-6-methoxyquinolin-8-ylamino)pentyl)-hexanamide]	> 20 µg/mL	> 20 µg/mL	> 20 µg/mL	> 20 µg/mL	> 20 µg/mL	> 20 µg/mL	> 20 µg/mL	> 20 µg/mL	> 20 µg/mL	2.9 µg/mL (≈ 5.62 µM)	4.7 µg/mL (≈ 9.11 µM)	NC (NC, not cytotoxic up to 4760 ng/mL (4.76 μg/mL))	> 20 µg/mL	> 20 µg/mL	> 20 µg/mL	> 20 µg/mL	> 20 µg/mL	> 20 µg/mL	> 20 µg/mL	
CCCCCCOc1c(OC)cc(NC(C)CCCNC(=O)C(N)CCCN)c2nc(C(C)(C)C)ccc12 (stereo not shown) [compound 100, 2,5-Diamino-N-(4-(2-tert-butyl-5-(hexyloxy)-6-methoxyquinolin-8-ylamino)-pentyl)pentanamide]	> 20 µg/mL	> 20 µg/mL	> 20 µg/mL	> 20 µg/mL	> 20 µg/mL	> 20 µg/mL	> 20 µg/mL	> 20 µg/mL	> 20 µg/mL	0.73 µg/mL (≈ 1.38 µM)	0.86 µg/mL (≈ 1.62 µM)	NC (NC, not cytotoxic up to 4760 ng/mL (4.76 μg/mL))	> 20 µg/mL	> 20 µg/mL	> 20 µg/mL	> 20 µg/mL	9.34 µg/mL (≈ 17.6 µM)	> 20 µg/mL	> 20 µg/mL	
CCCCCCCOc1c(OC)cc(NC(C)CCCNC(=O)C(N)CCCCN)c2nc(C(C)(C)C)ccc12 (stereo not shown) [compound 109, 2,6-Diamino-N-(4-(2-tert-butyl-5-(heptyloxy)-6-methoxyquinolin-8-ylamino)-pentyl)hexanamide]	> 20 µg/mL	> 20 µg/mL	> 20 µg/mL	> 20 µg/mL	> 20 µg/mL	> 20 µg/mL	> 20 µg/mL	> 20 µg/mL	> 20 µg/mL	0.68 µg/mL (≈ 1.22 µM)	0.8 µg/mL (≈ 1.43 µM)	NC (NC, not cytotoxic up to 4760 ng/mL (4.76 μg/mL))	> 20 µg/mL	> 20 µg/mL	> 20 µg/mL	> 20 µg/mL	> 20 µg/mL	> 20 µg/mL	> 20 µg/mL	
CCCCCCOc1c(OC)cc(NC(C)CCCNC(=O)C(N)CCCNC(=N)N)c2nc(C(C)(C)C)ccc12 (stereo not shown) [compound 101, 2-Amino-N-(4-(2-tert-butyl-5-(hexyloxy)-6-methoxyquinolin-8-ylamino)pentyl)-5-guanidinopentanamide]	> 20 µg/mL	> 20 µg/mL	> 20 µg/mL	14.3 µg/mL (≈ 25 µM)	> 20 µg/mL	> 20 µg/mL	> 20 µg/mL	> 20 µg/mL	> 20 µg/mL	0.33 µg/mL (≈ 0.577 µM)	0.8 µg/mL (≈ 1.4 µM)	NC (NC, not cytotoxic up to 4760 ng/mL (4.76 μg/mL))	8.87 µg/mL (≈ 15.5 µM)	> 20 µg/mL	> 20 µg/mL	> 20 µg/mL	18.4 µg/mL (≈ 32.2 µM)	> 20 µg/mL	20 µg/mL (≈ 35 µM)	
